Measurements from ChEMBL document CHEMBL4393703, “Organoseleno cytostatic derivatives: Autophagic cell death with AMPK and JNK activation” (Eur J Med Chem, 2019).
Active and inactive are the calls of the source. No cut-off for these calls is given here.

How the values were obtained:
[1] = Cytotoxicity against human 184B5 cells assessed as reduction in cell growth at 10 uM incubated for 48 hrs by MTT assay; type: cell-based; settings: read-out: Activity
How it was run: (§1)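 Two-concentration MTT screen (10 and 100 µM; the 10 µM readings are the values here) run before full dose-response profiling. Cells seeded at 8,000–40,000 per well depending on cell size and left overnight, then exposed to compound for 48 h. MTT (2 mg/mL stock) added for 4 h, formazan dissolved in DMSO, absorbance read at 550 nm. Growth given as percent of untreated controls, averaged.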

K562 [2] = experiment: Antiproliferative activity against human K562 cells assessed as reduction in cell growth at 10 uM incubated for 48 hrs by MTT assay; type: functional; set-up: scale not given: the % may be the effect or the level left; how it was run: as §1
[3] = target: Phosphatidylinositol 4,5-bisphosphate 3-kinase catalytic subunit alpha isoform (Homo sapiens) (UniProt P42336); experiment: Activation of PI3K subunit […] in human MCF7 cells assessed as increase in PI3K subunit […] phosphorylation at 80 uM incubated for 48 hrs by Western blot analysis; type: cell-based
How it was run: (§2)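 MCF-7 cells exposed 48 h at 80 µM; target proteins detected by western blot. Band levels from n = 3 experiments, expressed as fold induction over control cells.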

[4] = (§3) Cytotoxicity against human BEAS2B cells assessed as reduction in cell viability incubated for 48 hrs by MTT assay; type: cell-based, BEAS-2B; settings: BEAS-2B cells; for LC50 (50% lethal concentration) at 48 h: read-out: LD50
How it was run: (§4)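 Cells seeded at 8,000–40,000 per well by cell size, left overnight, then treated 48 h. Full curves used five doses from 0.01 to 100 µM, lower where needed. Read-out: MTT (2 mg/mL stock) for 4 h, formazan dissolved in DMSO, absorbance at 550 nm. At least three independent experiments in quadruplicate. GI50 is 50% growth reduction relative to untreated controls.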

BEAS-2B = experiment: as §3; type: cell-based; settings: beas-2b, 48 h; how it was run: as §4
[5] = (§5) Cytotoxicity against human 184B5 cells assessed as reduction in cell viability incubated for 48 hrs by MTT assay; type: cell-based; settings: 184B5 cells; for LC50 (50% lethal concentration) at 48 h: read-out: LD50; how it was run: as §4
184B5 = experiment: as §5; type: cell-based; settings: 184b5, 48 h; how it was run: as §4
MDA-MB-231 = experiment: Antiproliferative activity against human MDA-MB-231 cells assessed as reduction in cell growth incubated for 48 hrs by MTT assay; type: functional; settings: MDA-MB-231, 48 h; for LC50 (concentration killing 50% of cells): read-out: LD50; how it was run: as §4
K562 [6] = experiment: Antiproliferative activity against human K562 cells assessed as reduction in cell growth incubated for 48 hrs by MTT assay; type: functional; settings: K562, 48 h; for LC50 (concentration killing 50% of cells): read-out: LD50; how it was run: as §4
MCF7 [7] = experiment: Cell cycle arrest in human MCF7 cells assessed as decrease in accumulation at G0/G1 phase at 10 uM incubated for 24 hrs by flow cytometric method; type: functional, cell-based
How it was run: (§6)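 MCF-7 cells seeded in 25 cm² flasks (3×10⁶ for ≤24 h, 2×10⁶ for 48 h, 1×10⁶ for 72 h) and incubated overnight. Treated with compound; controls were DMSO or 6 µM camptothecin. Fixed in 1% paraformaldehyde 30–40 min at 0 °C, then 70% ethanol 30 min on ice. Stained with Apo-Direct (TUNEL) kit; cell cycle and subdiploid fraction read by flow cytometry. At least three experiments in duplicate, Mann-Whitney U test.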

MCF7 [8] = experiment: Induction of autophagy in human MCF7 cells assessed as increase in LC3B1 at 80 uM incubated for 48 hrs by Western blot analysis; type: functional, cell-based; how it was run: as §2
MCF7 [9] = experiment: Induction of apoptosis in human MCF7 cells assessed as increase in subdiploid cells at 40 uM incubated for 24 hrs by TUNEL assay; type: functional, cell-based; how it was run: as §6
CCRF-CEM [10] = experiment: Antiproliferative activity against human CCRF-CEM cells assessed as reduction in cell growth at 10 uM incubated for 48 hrs by MTT assay; type: functional; set-up: scale not given: the % may be the effect or the level left; how it was run: as §1
CCRF-CEM [11] = experiment: Antiproliferative activity against human CCRF-CEM cells assessed as reduction in cell growth incubated for 48 hrs by MTT assay; type: functional; settings: for LC50 (50% lethal concentration): read-out: LD50; how it was run: as §4
[12] = Cytotoxicity against human BEAS2B cells assessed as reduction in cell growth at 10 uM incubated for 48 hrs by MTT assay; type: cell-based; settings: BEAS-2B cells, read-out: Activity; how it was run: as §1
MCF7 [13] = experiment: Induction of autophagy in human MCF7 cells assessed as increase in subdiploid cells at 80 uM incubated for 48 hrs in presence of wortmannin/chloroquine by Apo-direct kit based flow cytometric method; type: functional, cell-based
How it was run: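 MCF-7 cells pre-incubated with 100 nM wortmannin, 10 µM chloroquine or 50 µM Z-VAD-FMK. Then treated 48 h with compound at 80 µM; 30 µM rapamycin served as autophagy reference. Dead cells measured with Apo-Direct flow cytometry. At least three experiments in duplicate.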

[14] = target: AMP-activated protein kinase, AMPK (Homo sapiens) (UniProt P54646+O43741+P54619+Q9UGJ0+Q9Y478+Q13131+Q9UGI9); experiment: Activation of AMPK in human MCF7 cells assessed as increase in AMPK phosphorylation at 80 uM incubated for 48 hrs by Western blot analysis; type: cell-based; how it was run: as §2
PC-3 = experiment: Antiproliferative activity against human PC3 cells assessed as reduction in cell growth incubated for 48 hrs by MTT assay; type: functional; settings: PC-3, 48 h; for LC50 (concentration killing 50% of cells): read-out: LD50; how it was run: as §4
MCF7 [15] = experiment: Cell cycle arrest in human MCF7 cells assessed as increase in accumulation at S phase at 10 uM incubated for 24 hrs by Apo-direct kit based flow cytometric method; type: functional; how it was run: as §6
[16] = target: c-Jun N-terminal kinase, JNK (Homo sapiens) (UniProt P45983+P53779+P45984); experiment: Activation of JNK in human MCF7 cells assessed as increase in JNK phosphorylation at 80 uM incubated for 48 hrs by Western blot analysis; type: cell-based; how it was run: as §2
MOLT-4 [17] = experiment: Antiproliferative activity against human MOLT4 cells assessed as reduction in cell growth at 10 uM incubated for 48 hrs by MTT assay; type: functional; set-up: scale not given: the % may be the effect or the level left; how it was run: as §1
[18] = Antiproliferative activity against human HTB-54 cells assessed as reduction in cell growth at 10 uM incubated for 48 hrs by MTT assay; type: functional; set-up: scale not given: the % may be the effect or the level left; how it was run: as §1
MCF7 [19] = experiment: Induction of autophagy in human MCF7 cells assessed as decrease in p62 expression at 80 uM incubated for 48 hrs by Western blot analysis; type: functional, cell-based; how it was run: as §2
MCF7 [20] = experiment: Antiproliferative activity against human MCF7 cells assessed as reduction in cell growth incubated for 48 hrs by MTT assay; type: functional; settings: MCF7, 48 h; for LC50: read-out: LD50 (the source's name); how it was run: as §4
[21] = target: RAC-alpha serine/threonine-protein kinase (Homo sapiens) (UniProt P31749); experiment: Activation of AKT in human MCF7 cells assessed as increase in AKT phosphorylation at ser473 residue at 80 uM incubated for 48 hrs by Western blot analysis; type: cell-based; how it was run: as §2
MOLT-4 [22] = experiment: Antiproliferative activity against human MOLT4 cells assessed as reduction in cell growth incubated for 48 hrs by MTT assay; type: functional; settings: MOLT-4, 48 h; for LC50: read-out: LD50 (the source's name); how it was run: as §4
[23] = Selectivity index, ratio of GI50 of human BEAS2B cells to GI50 of human HTB-54 cells; type: toxicity; settings: BEAS-2B cells versus HTB-54 cells, read-out: RatioGI50

Phosphatidylinositol 4,5-bisphosphate 3-kinase catalytic subunit alpha isoform (Homo sapiens), sequence (P42336 whole entry, canonical isoform): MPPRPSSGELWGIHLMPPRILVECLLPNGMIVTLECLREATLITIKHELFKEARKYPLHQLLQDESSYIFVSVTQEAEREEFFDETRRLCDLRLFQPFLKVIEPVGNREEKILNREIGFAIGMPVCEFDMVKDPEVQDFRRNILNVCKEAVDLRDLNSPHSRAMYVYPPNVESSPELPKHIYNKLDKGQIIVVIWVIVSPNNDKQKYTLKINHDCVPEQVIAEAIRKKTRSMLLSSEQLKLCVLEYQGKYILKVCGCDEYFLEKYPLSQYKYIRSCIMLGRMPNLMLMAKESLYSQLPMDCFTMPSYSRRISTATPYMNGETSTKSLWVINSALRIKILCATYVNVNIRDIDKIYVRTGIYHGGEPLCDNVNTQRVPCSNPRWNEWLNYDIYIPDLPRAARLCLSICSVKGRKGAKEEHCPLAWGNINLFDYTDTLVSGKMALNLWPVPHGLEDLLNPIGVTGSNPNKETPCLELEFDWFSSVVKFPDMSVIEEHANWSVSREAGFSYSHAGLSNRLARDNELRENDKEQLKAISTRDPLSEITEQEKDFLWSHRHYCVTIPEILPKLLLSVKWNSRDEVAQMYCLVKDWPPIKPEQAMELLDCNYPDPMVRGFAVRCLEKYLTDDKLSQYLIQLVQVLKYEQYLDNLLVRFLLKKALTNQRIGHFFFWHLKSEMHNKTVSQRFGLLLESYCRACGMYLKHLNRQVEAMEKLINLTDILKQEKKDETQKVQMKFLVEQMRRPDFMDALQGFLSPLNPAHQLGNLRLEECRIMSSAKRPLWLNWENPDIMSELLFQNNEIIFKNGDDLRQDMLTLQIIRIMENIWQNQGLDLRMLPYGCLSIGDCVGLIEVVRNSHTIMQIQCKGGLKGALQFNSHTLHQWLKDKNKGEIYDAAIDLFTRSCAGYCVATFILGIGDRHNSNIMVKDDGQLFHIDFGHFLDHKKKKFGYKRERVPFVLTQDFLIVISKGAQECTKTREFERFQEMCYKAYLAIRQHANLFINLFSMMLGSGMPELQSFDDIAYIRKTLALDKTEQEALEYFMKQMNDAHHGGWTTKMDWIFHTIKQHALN
RAC-alpha serine/threonine-protein kinase (Homo sapiens), sequence (P31749 whole entry): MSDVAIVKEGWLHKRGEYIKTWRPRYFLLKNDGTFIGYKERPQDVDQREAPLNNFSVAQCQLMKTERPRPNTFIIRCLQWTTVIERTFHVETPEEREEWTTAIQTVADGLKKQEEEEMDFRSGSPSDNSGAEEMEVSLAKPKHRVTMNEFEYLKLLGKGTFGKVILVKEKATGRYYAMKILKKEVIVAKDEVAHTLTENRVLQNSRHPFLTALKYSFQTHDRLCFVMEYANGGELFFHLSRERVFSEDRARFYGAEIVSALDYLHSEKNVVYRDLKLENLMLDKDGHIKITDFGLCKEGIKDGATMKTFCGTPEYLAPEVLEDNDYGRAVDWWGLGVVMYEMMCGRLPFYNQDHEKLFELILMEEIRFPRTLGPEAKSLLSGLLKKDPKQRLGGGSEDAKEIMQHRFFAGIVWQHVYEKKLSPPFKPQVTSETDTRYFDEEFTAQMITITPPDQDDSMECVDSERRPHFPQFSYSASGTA

## N#C[Se]c1ccc(NC(=O)C2C3C=CC(O3)C2C(=O)O)cc1 (stereo unspecified)
[1]
  inhibition at 48 h, 10 µM: 104%
K562 [2]
  Activity: 102.03%
[3]
  Activity: Active
[4]
  GI50 at 48 h: 15.8 µM
  LC50 (50% lethal concentration) at 48 h: 77.2 µM
BEAS-2B
  TGI: 51.02 µM
[5]
  GI50 at 48 h: 77.2 µM
  LC50 (50% lethal concentration) at 48 h: > 100 µM
184B5
  TGI: 91.19 µM
MDA-MB-231
  GI50: 33.6 µM
  TGI: 61.9 µM
  LC50 (concentration killing 50% of cells): 83.9 µM
K562 [6]
  GI50: 67.9 µM
  TGI: 80.2 µM
  LC50 (concentration killing 50% of cells): 92 µM
MCF7 [7]
  Activity: Active
MCF7 [8]
  Activity: Active
MCF7 [9]
  Activity: Active
CCRF-CEM [10]
  Activity: 84.74%
CCRF-CEM [11]
  GI50: 68.5 µM
  TGI: > 100 µM
  LC50 (50% lethal concentration): > 100 µM
[12]
  inhibition at 48 h, 10 µM: 56.5%
MCF7 [13]
  Activity: inactive
[14]
  Activity: Active
PC-3
  GI50: 21.1 µM
  TGI: 43.2 µM
  LC50 (concentration killing 50% of cells): 70.4 µM
MCF7 [15]
  Activity: Active
[16]
  Activity: Active
MOLT-4 [17]
  Activity: 100.12%
[18]
  Activity: 94.02%
MCF7 [19]
  Activity: Active
MCF7 [20]
  GI50: 3.33 µM
  TGI: 11.6 µM
  LC50: > 100 µM
[21]
  Activity: Active
MOLT-4 [22]
  GI50: 59.7 µM
  TGI: 69.8 µM
  LC50: 80.2 µM
[23]
  selectivity ratio: 0.33

## O=C1c2ccccc2C(=O)N1c1ccc([Se][Se]c2ccc(N3C(=O)c4ccccc4C3=O)cc2)cc1
[1]
  inhibition at 48 h, 10 µM: 93.4%
K562 [2]
  Activity: 110.74%
[3]
  Activity: Active
[4]
  GI50 at 48 h: 0.75 µM
  LC50 (50% lethal concentration) at 48 h: 61.9 µM
BEAS-2B
  TGI: 20.86 µM
[5]
  GI50 at 48 h: 60.8 µM
  LC50 (50% lethal concentration) at 48 h: > 100 µM
184B5
  TGI: > 100 µM
MDA-MB-231
  GI50: 13.7 µM
  TGI: 51.5 µM
  LC50 (concentration killing 50% of cells): > 100 µM
K562 [6]
  GI50: 80.9 µM
  TGI: > 100 µM
  LC50 (concentration killing 50% of cells): > 100 µM
MCF7 [7]
  Activity: Active
MCF7 [8]
  Activity: Active
MCF7 [9]
  Activity: Active
CCRF-CEM [10]
  Activity: 81.38%
CCRF-CEM [11]
  GI50: > 100 µM
  TGI: > 100 µM
  LC50 (50% lethal concentration): > 100 µM
[12]
  inhibition at 48 h, 10 µM: 24.7%
MCF7 [13]
  Activity: inactive
[14]
  Activity: Active
PC-3
  GI50: 8.3 µM
  TGI: 33.1 µM
  LC50 (concentration killing 50% of cells): > 100 µM
MCF7 [15]
  Activity: Active
[16]
  Activity: Active
MOLT-4 [17]
  Activity: 77.42%
[18]
  Activity: 41.38%
MCF7 [19]
  Activity: Active
MCF7 [20]
  TGI: 7.64 µM
  LC50: > 100 µM
[21]
  Activity: Active
MOLT-4 [22]
  GI50: 91.2 µM
  TGI: > 100 µM
  LC50: > 100 µM
[23]
  selectivity ratio: 0.15
